Assays:
[1] = Metabolic stability in human liver microsomes assessed as parent compound remaining at 1 uM measured after 30 mins in presence of NADPH by LC-MS/MS analysis; assay type: ADME, Microsome; settings: read-out: Stability
Outline: (§1)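 Male CD-1 mouse or pooled human liver microsomes (1 mg/mL protein), compound at 1 µM, 37 °C. Reaction started with 1 mM NADPH and quenched with cold ACN/MeOH containing internal standard. Parent remaining measured by LC-MS/MS; the 30-min value is normalised to time zero.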

[2] = Metabolic stability in CD-1 mouse liver microsomes assessed as parent compound remaining at 1 uM measured after 30 mins in presence of NADPH by LC-MS/MS analysis; assay type: ADME, Microsome; settings: read-out: Stability; outline: as §1
HepG2 = assay: Cytotoxicity against human HepG2 cells assessed as reduction in cell viability after 48 hrs by MTT assay; assay type: cell-based; settings: HepG2, 48 h
Outline: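 Vero or HepG2 cells in RPMI1640 with 10% FBS at 37 °C, 5% CO2, seeded at 4×10^5 cells/mL. Threefold dilutions at 64–0.26 µg/mL final for 48 h. Cells then washed with HBSS, MTT added for 4 h, absorbance read at 492 nm. IC50 taken relative to untreated control.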

[3] = Selectivity index, ratio of IC50 for human HepG2 cells to MIC=>90 for Mycobacterium tuberculosis H37Rv; assay type: toxicity; settings: read-out: Selectivity Index
[4] = Inhibition of Mycobacterium tuberculosis DprE1 expressed in Escherichia coli BL21(DE3) by fluorescence based assay
Outline: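 Buffer: 50 mM Hepes pH 7.5, 100 mM NaCl, 1.5% DMSO, 100 µM Tween-20, 2 µM FAD, 50 µM resazurin. DprE1 (1 µM) with 1 mM FPR at 30 °C across inhibitor concentrations. Resorufin formation followed by fluorescence (ex 530/em 595 nm).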

Cytochrome P450 3A4 = Cytochrome P450 3A4 (Homo sapiens, UniProt P08684); assay: Inhibition of CYP3A4 in human liver microsomes after 20 mins by LC-MS/MS analysis; assay type: ADME
Outline: (§2)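 Compound at 0.1–50 µM incubated 20 min with human liver microsomes (0.2 mg/mL) and the CYP isoform, alongside isoform-specific probe substrates. Substrate remaining measured by LC-MS/MS at each concentration to derive IC50.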

Cytochrome P450 1A2 = target: T1, Cytochrome P450 1A2 (Homo sapiens, UniProt P05177); assay: Inhibition of CYP1A2 in human liver microsomes after 20 mins by LC-MS/MS analysis; assay type: ADME; outline: as §2
T1 sequence (P05177 whole entry): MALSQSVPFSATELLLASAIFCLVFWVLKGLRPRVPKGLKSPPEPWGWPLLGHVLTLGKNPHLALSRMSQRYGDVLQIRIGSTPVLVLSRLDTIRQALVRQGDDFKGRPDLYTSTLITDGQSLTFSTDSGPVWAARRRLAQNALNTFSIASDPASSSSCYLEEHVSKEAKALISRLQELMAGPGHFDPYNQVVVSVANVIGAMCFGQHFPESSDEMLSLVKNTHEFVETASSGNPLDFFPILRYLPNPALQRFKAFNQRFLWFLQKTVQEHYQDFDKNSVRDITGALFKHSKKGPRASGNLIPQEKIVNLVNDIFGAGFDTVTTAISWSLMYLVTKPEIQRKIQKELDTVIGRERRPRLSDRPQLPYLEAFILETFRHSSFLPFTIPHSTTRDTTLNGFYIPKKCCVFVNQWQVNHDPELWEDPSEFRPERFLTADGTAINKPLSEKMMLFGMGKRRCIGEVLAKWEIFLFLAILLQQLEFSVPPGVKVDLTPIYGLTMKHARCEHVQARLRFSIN

Cytochrome P450 2D6 = Cytochrome P450 2D6 (Homo sapiens, UniProt P10635); assay: Inhibition of CYP2D6 in human liver microsomes after 20 mins by LC-MS/MS analysis; assay type: ADME; outline: as §2
Cytochrome P450 2C19 = Cytochrome P450 2C19 (Homo sapiens, UniProt P33261); assay: Inhibition of CYP2C19 in human liver microsomes after 20 mins by LC-MS/MS analysis; assay type: ADME; outline: as §2
[5] = Half life in human hepatocytes assessed per million cells at 1 uM incubated up to 120 mins by LC-MS/MS analysis; assay type: ADME, cell-based, Hepatocyte
Outline: (§3)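 Pooled male CD-1 mouse or pooled human hepatocytes at 1 million cells/mL final, compound at 1 µM. Incubated at 37 °C in a CO2 incubator with shaking (~100 rpm). Samples taken at 0, 15, 30, 60, 90 and 120 min and quenched with cold ACN/MeOH containing internal standard. Parent compound remaining measured by LC-MS/MS.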

[6] = Intrinsic clearance in human hepatocytes assessed per million cells at 1 uM incubated up to 120 mins by LC-MS/MS analysis; assay type: ADME, cell-based, Hepatocyte; settings: read-out: CLH; outline: as §3
[7] = target: Voltage-gated inwardly rectifying potassium channel KCNH2 (Homo sapiens, UniProt Q12809); assay: Inhibition of human ERG expressed in HEK293 cells by whole-cell patch clamp assay; assay type: cell-based
Outline: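 HEK293 cells stably transfected with hERG. Current recorded by whole-cell manual patch clamp at 25 °C, sampled at 10 kHz. Five concentrations tested (30, 10, 3.0, 1.0, 0.3 µM) in duplicate for IC50, with dofetilide as positive control.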

[8] = Acute toxicity in BALB/C mouse assessed as mouse survival at 2 g/kg, po administered as single dose measured during 7 days observation period; assay type: organism-based; settings: in vivo, 2000 mg/kg, 168 h
Outline: (§4)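 Female Balb/c mice (18–21 g), ten animals, given one oral dose of 2 g/kg. Survivors counted after 7 days of observation.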

[9] = Acute toxicity in po dosed BALB/C mouse assessed as mortality administered as single dose measured during 7 days observation period; assay type: organism-based; settings: in vivo; outline: as §4
[10] = Elimination half life in BALB/C mouse at 25 mg/kg, po by LC/TSQ quantum access mass spectrometry; assay type: ADME, organism-based; settings: in vivo, read-out: beta t1/2 (converted)
Outline: (§5)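 Male Balb/c mice (22–23 g), three per route. Single dose of 25 mg/kg p.o. (2.5 mg/mL in 0.5% carboxymethyl cellulose + 0.5% Tween 80) or 10 mg/kg i.v. (2.0 mg/mL in 20% HP-β-CD with 4 mol/L HCl). Blood sampled 5, 15, 30 min, 1, 2, 4, 7, 24 h. Plasma extracted with acetonitrile plus terfenadine internal standard, then LC-MS/MS on a C18 column. F = (AUCpo×dose_iv)/(AUCiv×dose_po).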

[11] = Elimination half life in BALB/C mouse at 10 mg/kg, iv by LC/TSQ quantum access mass spectrometry; assay type: ADME, organism-based; settings: in vivo, read-out: beta t1/2 (converted); outline: as §5
[12] = AUC (0 to 24 hrs) in BALB/C mouse at 10 mg/kg, iv by LC/TSQ quantum access mass spectrometry; assay type: ADME, organism-based; set-up: time < 24 hr, dose 10 mg/kg, route intravenous; settings: in vivo; outline: as §5
[13] = AUC (0 to infinity) in BALB/C mouse at 25 mg/kg, po by LC/TSQ quantum access mass spectrometry; assay type: ADME, organism-based; set-up: dose 25 mg/kg, time infinity, route oral; settings: in vivo; outline: as §5
[14] = MRT (0 to infinity) in BALB/C mouse at 25 mg/kg, po by LC/TSQ quantum access mass spectrometry; assay type: ADME, organism-based; settings: in vivo; outline: as §5
[15] = Clearance in BALB/C mouse at 10 mg/kg, iv by LC/TSQ quantum access mass spectrometry; assay type: ADME, organism-based; settings: in vivo; outline: as §5
[16] = Oral bioavailability in BALB/C mouse at 25 mg/kg by LC/TSQ quantum access mass spectrometry; assay type: ADME, organism-based; settings: in vivo; outline: as §5

Chain of Cytochrome P450 2C19 (P33261 whole entry): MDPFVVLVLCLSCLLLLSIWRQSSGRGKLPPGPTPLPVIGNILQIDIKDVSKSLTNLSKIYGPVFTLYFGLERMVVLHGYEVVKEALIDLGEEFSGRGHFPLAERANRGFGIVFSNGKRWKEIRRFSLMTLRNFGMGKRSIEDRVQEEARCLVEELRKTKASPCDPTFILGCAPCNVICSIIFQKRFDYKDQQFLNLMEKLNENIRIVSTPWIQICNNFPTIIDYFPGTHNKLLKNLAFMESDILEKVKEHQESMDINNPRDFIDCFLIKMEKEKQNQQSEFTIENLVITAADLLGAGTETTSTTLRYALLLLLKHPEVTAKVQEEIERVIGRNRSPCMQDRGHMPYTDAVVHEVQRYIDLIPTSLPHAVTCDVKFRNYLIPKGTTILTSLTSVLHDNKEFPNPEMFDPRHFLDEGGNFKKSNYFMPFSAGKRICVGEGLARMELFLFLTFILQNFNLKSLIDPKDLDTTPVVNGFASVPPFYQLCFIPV
Chain of Cytochrome P450 3A4 (P08684 whole entry, canonical isoform): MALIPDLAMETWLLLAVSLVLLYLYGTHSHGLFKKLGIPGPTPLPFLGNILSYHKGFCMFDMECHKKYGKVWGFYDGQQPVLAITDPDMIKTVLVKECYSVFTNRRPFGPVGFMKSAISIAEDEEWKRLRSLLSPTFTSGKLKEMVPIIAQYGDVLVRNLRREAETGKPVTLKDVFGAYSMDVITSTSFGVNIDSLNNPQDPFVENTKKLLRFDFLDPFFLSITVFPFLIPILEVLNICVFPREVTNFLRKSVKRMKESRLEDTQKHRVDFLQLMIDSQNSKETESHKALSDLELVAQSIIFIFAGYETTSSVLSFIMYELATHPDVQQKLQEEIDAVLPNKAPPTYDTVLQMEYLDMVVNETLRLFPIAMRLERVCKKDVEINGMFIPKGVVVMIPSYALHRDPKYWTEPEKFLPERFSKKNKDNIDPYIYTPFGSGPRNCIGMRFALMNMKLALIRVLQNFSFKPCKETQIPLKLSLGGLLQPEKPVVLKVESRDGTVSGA
Chain of Cytochrome P450 2D6 (P10635 whole entry): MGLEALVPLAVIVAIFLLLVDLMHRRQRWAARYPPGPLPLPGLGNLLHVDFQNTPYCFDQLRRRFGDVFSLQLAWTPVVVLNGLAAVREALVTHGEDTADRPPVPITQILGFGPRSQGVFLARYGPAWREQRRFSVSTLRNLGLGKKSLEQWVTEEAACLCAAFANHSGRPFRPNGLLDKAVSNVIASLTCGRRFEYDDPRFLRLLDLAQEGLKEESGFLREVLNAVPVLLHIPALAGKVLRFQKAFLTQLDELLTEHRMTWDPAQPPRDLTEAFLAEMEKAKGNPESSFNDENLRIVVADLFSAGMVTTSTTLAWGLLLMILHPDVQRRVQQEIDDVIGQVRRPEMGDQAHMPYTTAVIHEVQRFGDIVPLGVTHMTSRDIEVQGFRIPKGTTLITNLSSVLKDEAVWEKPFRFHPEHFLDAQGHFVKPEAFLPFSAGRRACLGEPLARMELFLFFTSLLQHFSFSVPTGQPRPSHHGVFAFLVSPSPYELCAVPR
Chain of Voltage-gated inwardly rectifying potassium channel KCNH2 (Q12809 whole entry): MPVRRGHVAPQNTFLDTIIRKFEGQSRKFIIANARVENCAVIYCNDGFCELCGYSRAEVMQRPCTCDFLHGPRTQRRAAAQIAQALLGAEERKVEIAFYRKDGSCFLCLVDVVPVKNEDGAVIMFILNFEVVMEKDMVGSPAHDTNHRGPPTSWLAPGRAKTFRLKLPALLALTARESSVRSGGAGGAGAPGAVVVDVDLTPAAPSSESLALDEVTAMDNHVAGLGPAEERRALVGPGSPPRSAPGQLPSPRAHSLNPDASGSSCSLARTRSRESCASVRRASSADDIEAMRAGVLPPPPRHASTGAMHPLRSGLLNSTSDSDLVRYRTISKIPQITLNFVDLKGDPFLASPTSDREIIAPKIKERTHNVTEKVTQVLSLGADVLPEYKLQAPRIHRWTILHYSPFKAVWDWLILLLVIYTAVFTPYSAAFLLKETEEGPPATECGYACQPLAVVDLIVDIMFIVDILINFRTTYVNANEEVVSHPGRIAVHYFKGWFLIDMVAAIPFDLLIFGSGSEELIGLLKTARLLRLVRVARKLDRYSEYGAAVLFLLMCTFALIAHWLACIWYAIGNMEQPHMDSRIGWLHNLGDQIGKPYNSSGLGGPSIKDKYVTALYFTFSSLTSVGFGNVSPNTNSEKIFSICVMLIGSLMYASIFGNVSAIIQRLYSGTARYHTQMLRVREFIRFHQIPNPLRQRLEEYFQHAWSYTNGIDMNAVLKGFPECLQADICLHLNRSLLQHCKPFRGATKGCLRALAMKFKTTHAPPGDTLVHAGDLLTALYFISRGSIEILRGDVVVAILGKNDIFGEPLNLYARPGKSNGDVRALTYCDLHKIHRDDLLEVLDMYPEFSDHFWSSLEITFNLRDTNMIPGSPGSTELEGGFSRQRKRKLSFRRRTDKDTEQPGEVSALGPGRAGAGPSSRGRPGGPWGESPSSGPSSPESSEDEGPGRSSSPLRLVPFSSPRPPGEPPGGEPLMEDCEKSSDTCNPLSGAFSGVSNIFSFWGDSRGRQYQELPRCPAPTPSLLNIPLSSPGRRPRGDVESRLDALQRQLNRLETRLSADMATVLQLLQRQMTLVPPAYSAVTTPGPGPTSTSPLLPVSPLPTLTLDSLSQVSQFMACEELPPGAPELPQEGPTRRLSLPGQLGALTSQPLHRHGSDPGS

For `O=c1cc(N2CCN(CC3CCCCC3)CC2)sc2c([N+](=O)[O-])cc(C(F)(F)F)cc12`, which remaining at 0.5 h, 1 µM [1] is on record?
The remaining at 0.5 h, 1 µM was 66.7%.

And the remaining at 0.5 h, 1 µM [2]?
The remaining at 0.5 h, 1 µM was 61.5%.

What about the IC50 (HepG2) of the same compound?
The IC50 was > 64 µg/mL.

What about the selectivity ratio [3] of the same compound?
Its selectivity ratio is > 4000.

What about the IC50 [4] of the same compound?
Its IC50 is 4.53 µM.

What about the IC50 (Cytochrome P450 3A4) of the same compound?
The IC50 was > 50 µM.

What about the IC50 (Cytochrome P450 1A2) of the same compound?
Its IC50 is > 50 µM.

And the IC50 (Cytochrome P450 2D6)?
Its IC50 is > 50 µM.

What about the IC50 (Cytochrome P450 2C19) of the same compound?
The IC50 was > 50 µM.

What about the half-life at 1 µM [5] of the same compound?
The half-life at 1 µM was 3.73 h.

And the hepatocyte CLint at 1 µM [6]?
Its hepatocyte CLint at 1 µM is 3.1 µL/min/1e6 cells.

What about the IC50 [7] of the same compound?
Its IC50 is > 30 µM.

What about the Activity [8] of the same compound?
The Activity was “Non-Toxic”.

What about the LD50 at 168 h [9] of the same compound?
Its LD50 at 168 h is > 2000 mg/kg.

And the half-life [10]?
The half-life was 7.25 h.

What about the half-life [11] of the same compound?
The half-life was 6.54 h.

What about the AUC(0-t) at 24 h [12] of the same compound?
Its AUC(0-t) at 24 h is 4950 ng·h/mL.

And the AUC(0-inf) [13]?
Its AUC(0-inf) is 1700 ng·h/mL.

And the MRT inf [14]?
The MRT inf was 6.59 h.

And the clearance [15]?
The clearance was 32.3 mL/min/kg.

And the bioavailability [16]?
Its bioavailability is 13.1%.
